According to paper PMC6843717 (ACS Omega, 2019):
Several values for one entry are separate records, joined by “and”; a condition that tells them apart may be missing. Equal entries are not always repeated.

Tests used:
[1] = Stability of MBQ-167 in mouse liver; type: physicochemical; conditions: for postpreparative stability RE% / short term stability RE% / freeze–thaw stability RE% / long term stability RE%: liver; for postpreparative stability RE%: 8 h; for short term stability RE%: 3 h in an ice bucket; for freeze–thaw stability RE% / long term stability RE%: −80 °C; for freeze–thaw stability RE%: 3 cycles 24 h; for long term stability RE%: 90 days
Method in brief: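 Spiked mouse tissue QCs (calibration 10–1000 ng/mL) quantified by SFC-MS/MS; RE% against nominal. Short-term: 15 and 950 ng/mL, 3 h in an ice bucket. Postpreparative: 15, 450 and 950 ng/mL, 8 h at 4 °C. Long-term: −80 °C for 90 days. Freeze–thaw: three 24 h cycles at −80 °C.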

[2] = test system: HER2-type mammary fat pad tumor; conditions: 10 mg/kg BW; immunocompromised mice; cited from earlier work
Cdc42 = conditions: read-out: IC50 for Cdc42 activation; cited from earlier work
[3] = Tissue distribution after single IP or PO dose; type: in vivo, BALB/c mice; conditions: for MRT inf / Vd/F / concentration at 30 min / half-life / k el / tissue uptake / Tmax: 10 mg/kg; for Tmax / AUC0–t / Cl/F: mean ± SEM
Method in brief: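 Same single 10 mg/kg IP or PO dosing in female BALB/c mice. Liver, heart, spleen, kidneys and lungs taken at 0.17, 0.5, 1 and 3 h (n = 5), saline-flushed and snap-frozen. Tissue homogenized 1:4 w/v in pH 7.4 saline, liquid–liquid extracted with internal standard, quantified by SFC-MS/MS. Localization index = tissue %ID/g over plasma %ID/mL; mean ± SEM.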

[4] = MBQ-167 distribution in mouse mammary tumors; type: in vivo, SCID mice; conditions: 2.5 mg/kg BW 24 h prior to sacrifice, 3-month multiple low-dose regimen
Method in brief: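 Female SCID mice, 4 weeks old, received 2 × 10^6 GFP-tagged MDA-MB-468 cells into the mammary fat pad. After 1 week, vehicle or 2.5 mg/kg ip was given three times weekly for 3 months. Twenty-four hours after the last dose, five mice per arm got 10 mg/kg 30 min before sacrifice. Tumours were saline-flushed, snap-frozen, homogenized, extracted and quantified by SFC-MS/MS (n = 5).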

[5] = Plasma pharmacokinetics after single IP or PO dose; type: in vivo, Balb/c mice
Method in brief: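 Female BALB/c mice, 4–5 weeks old, acclimated 1 week. Single 10 mg/kg dose (0.1 mL in 12.5% ethanol/12.5% cremophor/75% PBS, pH 7.4), IP or oral gavage. Five mice per time point (0.08–12 h) bled by cardiac puncture into citrate. Plasma protein-precipitated and analysed by SFC-MS/MS (ESI+, m/z 339.1→179.9). λz by terminal log-linear regression; relative bioavailability PO vs IP.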

[6] = female, BALB/c, mouse, heart, ip
[7] = female, BALB/c, mouse, heart, po
[8] = female, BALB/c, mouse, kidneys, ip
[9] = female, BALB/c, mouse, kidneys, po
[10] = female, BALB/c, mouse, liver, ip
[11] = female, BALB/c, mouse, liver, po
[12] = female, BALB/c, mouse, lungs, ip
[13] = female, BALB/c, mouse, lungs, po
[14] = female, BALB/c, mouse, spleen, ip
[15] = female, BALB/c, mouse, spleen, po
[16] = female, BALB/c, mouse, plasma, ip, 10 mg/kg
[17] = female, BALB/c, mouse, plasma, po, 10 mg/kg
[18] = plasma, intraperitoneal 10 mg/kg, mean ± SEM

CCn1c2ccccc2c2cc(-n3nncc3-c3ccccc3)ccc21 [MBQ-167]
stability in tissues ([1]; incubation in an ice bucket for 3 h): stable | postpreparative stability RE% ([1]; spiked 15 ng/mL, 4 °C): –15% | short term stability RE% ([1]; spiked 15 ng/mL): 0.1% | freeze–thaw stability RE% ([1]; spiked 15 ng/mL): 1.5% | long term stability RE% ([1]; spiked 15 ng/mL): 6.5% | postpreparative stability RE% ([1]; spiked 950 ng/mL, 4 °C): –6.7% | short term stability RE% ([1]; spiked 950 ng/mL): –12.2% | freeze–thaw stability RE% ([1]; spiked 950 ng/mL): –3.2% | long term stability RE% ([1]; spiked 950 ng/mL): 9.2% | postpreparative stability in autosampler conditions ([1]; tissues, 4 °C): 8 h | long-term stability at −80 °C ([1]; tissues, both low and high concentrations of quality control samples): 90 days | freeze–thaw stability ([1]; tissues, three freeze–thaw cycles lasting 24 h): stable | reduction of HER2-type mammary fat pad tumor growth [2]: ~90% | reduction of metastasis [2]: ~90% and ~99% | IC50 (Cdc42): […] | MRT inf [3, 6]: 0.98 ± 0.01 h | Vd/F [3, 6]: 0.334 ± 0.139 L | concentration at 30 min [3, 6]: 797 ng/g | half-life [3, 6]: 0.97 ± 0.12 h | k el [3, 6]: 0.000206 s⁻¹ | tissue uptake [3, 6]: 0.4 ± 0.11 %ID/g | Tmax ([3]; female, BALB/c, mouse, heart, ip, Tmax, IP 10 mg/kg): 0.5 h | MRT inf [3, 7]: 1.03 ± 0.05 h | Vd/F [3, 7]: 0.674 ± 0.101 L | half-life [3, 7]: 1.34 ± 0.03 h | k el [3, 7]: 0.000144 s⁻¹ | tissue uptake [3, 7]: 0.22 ± 0.03 %ID/g | Tmax ([3]; female, BALB/c, mouse, heart, po, Tmax, PO 10 mg/kg): 0.5 h | MRT inf [3, 8]: 2.12 ± 0.07 h | Vd/F [3, 8]: 0.023 ± 0.012 L | concentration at 30 min [3, 8]: 10500 ng/g | half-life [3, 8]: 1.39 ± 0.08 h | k el [3, 8]: 0.000139 s⁻¹ | tissue uptake [3, 8]: 6 ± 1.4 %ID/g | MRT inf [3, 9]: 2.7 ± 0.5 h | Vd/F [3, 9]: 0.188 ± 0.035 L | half-life [3, 9]: 3.4 ± 0.9 h | k el [3, 9]: 6.67e-05 s⁻¹ | tissue uptake [3, 9]: 1.6 ± 0.4 %ID/g | MRT inf [3, 10]: 3.56 ± 0.83 h | Vd/F [3, 10]: 0.07 ± 0.009 L | concentration at 30 min [3, 10]: 4560 ng/g | half-life [3, 10]: 2.24 ± 0.81 h | k el [3, 10]: 0.000139 s⁻¹ | tissue uptake [3, 10]: 2.3 ± 0.2 %ID/g | Tmax ([3]; female, BALB/c, mouse, liver, ip, Tmax, IP 10 mg/kg): 0.5 h | MRT inf [3, 11]: 5 ± 1 h | Vd/F [3, 11]: 0.135 ± 0.108 L | half-life [3, 11]: 1.9 ± 0.6 h | k el [3, 11]: 0.000119 s⁻¹ | tissue uptake [3, 11]: 1.6 ± 0.7 %ID/g | Tmax ([3]; female, BALB/c, mouse, liver, po, Tmax, PO 10 mg/kg): 0.5 h | MRT inf [3, 12]: 1.27 ± 0.06 h | Vd/F [3, 12]: 0.201 ± 0.038 L | half-life [3, 12]: 1.84 ± 0.24 h | k el [3, 12]: 0.000108 s⁻¹ | tissue uptake [3, 12]: 0.72 ± 0.08 %ID/g | Tmax ([3]; female, BALB/c, mouse, lungs, ip, Tmax, IP 10 mg/kg): 0.5 h | MRT inf [3, 13]: 0.89 ± 0.08 h | Vd/F [3, 13]: 0.01 ± 0.004 L | half-life [3, 13]: 0.89 ± 0.18 h | k el [3, 13]: 0.000242 s⁻¹ | tissue uptake [3, 13]: 13 ± 5 %ID/g | Tmax ([3]; female, BALB/c, mouse, lungs, po, Tmax, PO 10 mg/kg): 0.5 h | MRT inf [3, 14]: 2 ± 0.08 h | Vd/F [3, 14]: 0.268 ± 0.135 L | concentration at 30 min [3, 14]: 1620 ng/g | half-life [3, 14]: 1.89 ± 0.11 h | k el [3, 14]: 0.000103 s⁻¹ | tissue uptake [3, 14]: 0.81 ± 0.16 %ID/g | MRT inf [3, 15]: 5.7 ± 0.2 h | Vd/F [3, 15]: 0.535 ± 0.042 L | half-life [3, 15]: 11 ± 3 h | k el [3, 15]: 2.22e-05 s⁻¹ | tissue uptake [3, 15]: 0.26 ± 0.06 %ID/g | AUC0–t ([3]; heart, IP 10 mg/kg): 0.46 ± 0.14 h %ID/g | Cl/F ([3]; heart, IP 10 mg/kg): 224 ± 66 mL/h | AUC0–t ([3]; heart, PO 10 mg/kg): 0.22 ± 0.03 h %ID/g | Cl/F ([3]; heart, PO 10 mg/kg): 347 ± 44 mL/h | AUC0–t ([3]; kidneys, IP 10 mg/kg): 16.3 ± 7.2 h %ID/g | Cl/F ([3]; kidneys, IP 10 mg/kg): 12 ± 7 mL/h | AUC0–t ([3]; kidneys, PO 10 mg/kg): 2.5 ± 0.9 h %ID/g | Cl/F ([3]; kidneys, PO 10 mg/kg): 51 ± 25 mL/h | AUC0–t ([3]; liver, IP 10 mg/kg): 3.9 ± 1.3 h %ID/g | Cl/F ([3]; liver, IP 10 mg/kg): 31 ± 13 mL/h | AUC0–t ([3]; liver, PO 10 mg/kg): 4 ± 2 h %ID/g | Cl/F ([3]; liver, PO 10 mg/kg): 37 ± 23 mL/h | AUC0–t ([3]; lungs, IP 10 mg/kg): 0.86 ± 0.20 h %ID/g | Cl/F ([3]; lungs, IP 10 mg/kg): 82 ± 26 mL/h | AUC0–t ([3]; lungs, PO 10 mg/kg): 17 ± 7 h %ID/g | Cl/F ([3]; lungs, PO 10 mg/kg): 10 ± 6 mL/h | Tmax ([3]; lungs, PO 10 mg/kg): 0.28 ± 0.11 h | AUC0–t ([3]; spleen, IP 10 mg/kg): 1.4 ± 0.5 h %ID/g | Cl/F ([3]; spleen, IP 10 mg/kg): 93 ± 42 mL/h | AUC0–t ([3]; spleen, PO 10 mg/kg): 1.5 ± 0.2 h %ID/g | Cl/F ([3]; spleen, PO 10 mg/kg): 44 ± 16 mL/h | detection of MBQ-167 in tumor [4]: not detected | systemic clearance exceeds mean basal renal glomerular filtration rate in mice ([5]; GFR 12–18 mL/h): […] | systemic clearance adjusted by F ([5]; PO administration): 136.5 mL/h | clearance ([5]; female, BALB/c, mouse, plasma, 10 mg/kg): ~83.3 mL/min/kg | AUC(0-t) [5, 16]: 1640 ± 291 ng·h/mL | Cmax [5, 16]: 2970 ± 1380 ng/mL | MRT inf [5, 16]: 1.9 ± 0.1 h | Tmax [5, 16]: 0.22 ± 0.14 h | concentration at 30 min [5, 16]: 840 ng/mL | half-life [5, 16]: 2.17 ± 0.06 h | AUC(0-t) [5, 17]: 585 ± 150 ng·h/mL | Cmax [5, 17]: 619 ± 195 ng/mL | MRT inf [5, 17]: 1.9 ± 0.1 h | Tmax [5, 17]: 0.5 h | half-life [5, 17]: 2.6 ± 0.2 h | time to elimination from plasma and tissues ([5]; following administration by both routes): 6 to 8 h | drug remaining in the bloodstream ([5]; from apparent volume of distribution vs blood volume 1.5–2.0 mL): less than 1% | plasma drug concentration lower after PO compared to IP ([5]; maximum plasma concentration, same dosage): […] | clearance rate as share of liver blood flow in the mouse ([5]; mouse, in vivo): ~85% | F (relative bioavailability) ([5]; oral gavage relative to IP, 10 mg/kg, mean ± SEM): 35% and 35 ± 3% | Cl/F [5, 18]: 129 mL/h and 129 ± 24 mL/h | Kel [5, 18]: 0.320 ± 0.009 h^–^1 | Kel ([5]; plasma, oral gavage 10 mg/kg, mean ± SEM): 0.27 ± 0.02 h^–^1 | Cl/F ([5]; plasma, oral gavage 10 mg/kg, mean ± SEM, 10 mg/kg): 390 mL/h and 390 ± 111 mL/h
